In ChEMBL document CHEMBL4706544, “Discovery of 2-oxy-2-phenylacetic acid substituted naphthalene sulfonamide derivatives as potent KEAP1-NRF2 protein-protein interaction inhibitors for inflammatory conditions” (Eur J Med Chem, 2020):
Active and inactive are the calls of the source. The rule behind the calls is not given here.

Legend:
Keap1/Nrf2 = Keap1/Nrf2 (Homo sapiens, UniProt Q14145)
[1] = Hepatic clearance in CD-1 rat liver microsomes preincubated for 5 mins followed by NADPH addition and measured after 45 mins by LC-MS/MS analysis; assay type: ADME, Microsome
Outline: (§1)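 CD-1 male rat liver microsomes in PBS were shaken 10 min at 37 °C, then DMSO compound solution (0.1 mM) was added. Plates were preincubated 5 min at 37 °C before NADPH was added to start the reaction; the 0-min samples were quenched with acetonitrile first. Ice-cold acetonitrile stopped reactions at 5, 15, 30 and 45 min. Clozapine was the reference; supernatants were analysed by LC-MS/MS.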

[2] = AUC (0 to infinity) in Sprague-Dawley rat at 1 mg/kg, iv by LC-MS/MS analysis; assay type: ADME, organism-based; set-up: dose 1 mg/kg, route intravenous, time infinity; conditions: in vivo
[3] = Half life in CD-1 rat liver microsomes preincubated for 5 mins followed by NADPH addition and measured after 45 mins by LC-MS/MS analysis; assay type: ADME, Microsome; conditions: time 50 min
Outline: as §1

Cytochrome P450 3A4 = Cytochrome P450 3A4 (Homo sapiens, UniProt P08684); test: Inhibition of CYP3A4 in human liver microsomes preincubated for 10 mins followed by NADPH addition by LC-MS/MS analysis; assay type: ADME
Cytochrome P450 3A4, sequence (P08684 whole entry): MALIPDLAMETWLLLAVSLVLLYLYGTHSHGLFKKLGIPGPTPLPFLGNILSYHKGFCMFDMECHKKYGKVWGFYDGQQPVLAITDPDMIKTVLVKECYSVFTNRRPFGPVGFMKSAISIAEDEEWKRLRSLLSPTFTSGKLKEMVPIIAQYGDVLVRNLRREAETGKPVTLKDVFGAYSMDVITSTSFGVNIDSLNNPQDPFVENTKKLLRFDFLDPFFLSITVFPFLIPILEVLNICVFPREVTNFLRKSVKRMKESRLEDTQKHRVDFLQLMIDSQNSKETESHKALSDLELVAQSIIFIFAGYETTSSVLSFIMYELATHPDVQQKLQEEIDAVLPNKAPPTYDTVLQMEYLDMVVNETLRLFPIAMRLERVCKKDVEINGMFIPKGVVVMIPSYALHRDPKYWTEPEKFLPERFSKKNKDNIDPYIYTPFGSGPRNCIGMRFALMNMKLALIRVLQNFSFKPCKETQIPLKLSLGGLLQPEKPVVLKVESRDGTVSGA

[4] = AUC (0 to t) in Sprague-Dawley rat at 1 mg/kg, iv by LC-MS/MS analysis; assay type: ADME, organism-based; conditions: in vivo
Mus musculus [5] = test: Antiinflammatory activity in ip dosed LPS-induced C57BL/6 mouse model assessed as reduction in IFNgamma production treated for 3 days measured 24 hrs post last dose by ELISA; assay type: functional, organism-based; conditions: time 4.0 day
Outline: (§2)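 Female C57BL/6 mice (20 ± 2 g) got LPS 300 µg/kg IP, then 4 h later IP test compound (500 µL) daily for 3 days. Groups were saline control (n=3), LPS (n=8), LPS + 10 or 40 mg/kg (n=8 each) and LPS + dexamethasone 10 mg/kg IP (n=8). Sera were taken 24 h after the last dose, and IFN-γ, IL-1β, IL-6 and TNF-α were measured by ELISA kits.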

RAW264.7 [6] = test: Antioxidant activity in LPS-induced mouse RAW264.7 cells assessed as restoration of GSH-Px activity at 10 uM measured after 12 hrs; assay type: functional, cell-based
Outline: (§3)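 RAW 264.7 cells were pretreated with LPS 1 µg/mL for 6 h, then exposed to compound (1 or 10 µM) for a further 12 h. SOD activity (WST-8 kit), GSH-Px activity, MPO activity and the GSH/GSSG ratio were measured with commercial kits per the manufacturer's protocols. Data are mean ± SEM, n = 3 independent observations, one-way ANOVA.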

Cytochrome P450 2C19 = Cytochrome P450 2C19 (Homo sapiens, UniProt P33261); test: Inhibition of CYP2C19 in human liver microsomes preincubated for 10 mins followed by NADPH addition by LC-MS/MS analysis; assay type: ADME
Cytochrome P450 2C19, sequence (P33261 whole entry): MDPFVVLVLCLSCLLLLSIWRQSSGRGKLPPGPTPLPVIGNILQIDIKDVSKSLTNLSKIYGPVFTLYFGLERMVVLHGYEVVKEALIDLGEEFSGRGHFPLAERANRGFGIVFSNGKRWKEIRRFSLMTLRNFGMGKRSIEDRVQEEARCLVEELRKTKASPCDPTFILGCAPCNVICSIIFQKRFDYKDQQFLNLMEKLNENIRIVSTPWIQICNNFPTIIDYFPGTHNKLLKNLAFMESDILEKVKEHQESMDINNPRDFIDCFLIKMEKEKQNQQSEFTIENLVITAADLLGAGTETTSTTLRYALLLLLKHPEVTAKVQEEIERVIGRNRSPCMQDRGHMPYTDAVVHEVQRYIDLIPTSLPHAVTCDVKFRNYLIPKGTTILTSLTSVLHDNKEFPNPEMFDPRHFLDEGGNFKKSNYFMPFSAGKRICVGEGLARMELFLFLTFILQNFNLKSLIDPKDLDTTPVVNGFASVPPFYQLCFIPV

[7] = Cmax in Sprague-Dawley rat at 1 mg/kg, iv by LC-MS/MS analysis; assay type: ADME, organism-based; set-up: route intravenous, dose 1 mg/kg; conditions: in vivo
Outline: (§4)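 Six male SD rats (180–220 g) received 1 mg/kg IV in normal saline with cosolvent. Plasma was obtained by centrifugation at 4 °C and 2000 rpm for 10 min, stored near −80 °C, and analysed by LC-MS/MS.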

Cytochrome P450 2D6 = Cytochrome P450 2D6 (Homo sapiens, UniProt P10635); test: Inhibition of CYP2D6 in human liver microsomes preincubated for 10 mins followed by NADPH addition by LC-MS/MS analysis; assay type: ADME
Cytochrome P450 2D6, sequence (P10635 whole entry): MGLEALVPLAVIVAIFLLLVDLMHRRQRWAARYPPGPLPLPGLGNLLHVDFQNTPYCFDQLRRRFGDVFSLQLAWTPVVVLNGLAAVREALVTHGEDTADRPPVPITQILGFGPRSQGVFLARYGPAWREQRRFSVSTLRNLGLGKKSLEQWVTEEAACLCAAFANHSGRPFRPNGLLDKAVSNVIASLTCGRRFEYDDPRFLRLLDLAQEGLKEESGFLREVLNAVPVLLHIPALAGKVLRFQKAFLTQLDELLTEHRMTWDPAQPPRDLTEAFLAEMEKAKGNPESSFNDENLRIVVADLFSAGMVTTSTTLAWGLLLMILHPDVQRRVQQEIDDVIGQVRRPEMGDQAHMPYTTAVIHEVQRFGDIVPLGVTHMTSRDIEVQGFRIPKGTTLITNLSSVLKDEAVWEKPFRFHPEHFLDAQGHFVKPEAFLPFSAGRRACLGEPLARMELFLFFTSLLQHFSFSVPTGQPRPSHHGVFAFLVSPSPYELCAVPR

Cytochrome P450 1A2 = biological target: T1, Cytochrome P450 1A2 (Homo sapiens, UniProt P05177); test: Inhibition of CYP1A2 in human liver microsomes preincubated for 10 mins followed by NADPH addition by LC-MS/MS analysis; assay type: ADME
T1 sequence (P05177 whole entry): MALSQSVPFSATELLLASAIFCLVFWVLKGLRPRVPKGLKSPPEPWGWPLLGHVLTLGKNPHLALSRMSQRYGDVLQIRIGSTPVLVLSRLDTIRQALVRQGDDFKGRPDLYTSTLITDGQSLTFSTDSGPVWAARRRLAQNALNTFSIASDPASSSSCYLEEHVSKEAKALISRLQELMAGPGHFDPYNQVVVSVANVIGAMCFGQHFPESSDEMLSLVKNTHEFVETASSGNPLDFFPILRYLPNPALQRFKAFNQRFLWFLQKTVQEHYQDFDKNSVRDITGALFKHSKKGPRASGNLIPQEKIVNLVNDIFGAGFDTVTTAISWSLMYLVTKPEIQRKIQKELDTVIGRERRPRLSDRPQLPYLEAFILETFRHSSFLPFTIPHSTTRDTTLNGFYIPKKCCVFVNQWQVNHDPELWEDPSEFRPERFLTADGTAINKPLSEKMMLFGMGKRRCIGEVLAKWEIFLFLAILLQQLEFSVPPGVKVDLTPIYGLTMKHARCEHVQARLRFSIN

RAW264.7 [8] = test: Antioxidant activity in mouse RAW264.7 cells assessed as reversal in LPS-induced increase of MPO activity measured after 12 hrs; assay type: functional, cell-based
Outline: as §3

Cytochrome P450 2C9 = Cytochrome P450 2C9 (Homo sapiens, UniProt P11712); test: Inhibition of CYP2C9 in human liver microsomes preincubated for 10 mins followed by NADPH addition by LC-MS/MS analysis; assay type: ADME
Cytochrome P450 2C9, sequence (P11712 whole entry): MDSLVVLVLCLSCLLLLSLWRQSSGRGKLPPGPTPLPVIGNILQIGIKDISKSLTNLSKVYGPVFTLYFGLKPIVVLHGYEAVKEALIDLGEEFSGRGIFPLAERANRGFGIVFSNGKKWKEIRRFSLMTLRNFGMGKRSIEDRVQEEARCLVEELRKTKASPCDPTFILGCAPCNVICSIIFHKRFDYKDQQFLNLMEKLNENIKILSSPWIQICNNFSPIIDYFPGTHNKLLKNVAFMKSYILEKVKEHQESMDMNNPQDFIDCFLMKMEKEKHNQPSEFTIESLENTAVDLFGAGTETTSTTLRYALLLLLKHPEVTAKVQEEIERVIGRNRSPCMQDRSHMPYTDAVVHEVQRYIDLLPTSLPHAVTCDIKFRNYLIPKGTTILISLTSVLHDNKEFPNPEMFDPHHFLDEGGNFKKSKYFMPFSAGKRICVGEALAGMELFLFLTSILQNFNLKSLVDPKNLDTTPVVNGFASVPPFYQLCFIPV

[9] = Half life in Sprague-Dawley rat at 1 mg/kg, iv by LC-MS/MS analysis; assay type: ADME, organism-based; conditions: in vivo
Outline: as §4

[10] = Intrinsic clearance in CD-1 rat liver microsomes preincubated for 5 mins followed by NADPH addition and measured after 45 mins by LC-MS/MS analysis; assay type: ADME, Microsome; conditions: time 50 min
Outline: as §1

RAW264.7 [11] = test: Antioxidant activity in LPS-induced mouse RAW264.7 cells assessed as restoration of GSH to GSSG ratio at 10 uM measured after 12 hrs; assay type: functional, cell-based
Outline: as §3

Mus musculus [12] = test: Antiinflammatory activity in ip dosed LPS-induced C57BL/6 mouse model assessed as reduction in IL6 production treated for 3 days measured 24 hrs post last dose by ELISA; assay type: functional, organism-based; conditions: time 4.0 day
Outline: as §2

RAW264.7 [13] = test: Antioxidant activity in LPS-induced mouse RAW264.7 cells assessed as restoration of SOD activity at 10 uM […]; assay type: functional, cell-based
Mus musculus [14] = test: Antiinflammatory activity in ip dosed LPS-induced C57BL/6 mouse model assessed as reduction in TNFalpha production treated for 3 days measured 24 hrs post last dose by ELISA; assay type: functional, organism-based; conditions: time 4.0 day
Outline: as §2

Mus musculus [15] = test: Antiinflammatory activity in ip dosed LPS-induced C57BL/6 mouse model assessed as reduction in IL1beta production treated for 3 days measured 24 hrs post last dose by ELISA; assay type: functional, organism-based; conditions: time 4.0 day
Outline: as §2

RAW264.7 [16] = test: Antioxidant activity in mouse RAW264.7 cells assessed as inhibition of LPS-induced ROS generation at 10 uM measured after 12 hrs by CH2DCF-DA staining based fluorescence microscopic analysis; assay type: functional, cell-based
Outline: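 RAW 264.7 cells were pretreated with LPS 1 µg/mL for 6 h, then given compound for 12 h. Cells were washed with PBS and stained with 10 µM c-H2DCF-DA for 20 min at 37 °C in the dark. ROS was imaged by live-cell fluorescence microscopy and quantified as mean fluorescence intensity. n = 3 independent observations, mean ± SEM.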

[17] = Apparent volume of distribution during terminal phase in Sprague-Dawley rat at 1 mg/kg, iv by LC-MS/MS analysis; assay type: ADME, organism-based; conditions: in vivo
Outline: as §4

Mus musculus [18] = test: Antiinflammatory activity in LPS-induced C57BL/6 mouse model assessed as reduction in IL1beta production at 10 mg/kg, ip treated for 3 days measured 24 hrs post last dose by ELISA; assay type: functional, organism-based; conditions: time 4.0 day
Outline: as §2

Mus musculus [19] = test: Antiinflammatory activity in LPS-induced C57BL/6 mouse model assessed as reduction in TNFalpha production at 10 mg/kg, ip treated for 3 days measured 24 hrs post last dose by ELISA; assay type: functional, organism-based; conditions: time 4.0 day
Outline: as §2

Mus musculus [20] = test: Antiinflammatory activity in LPS-induced C57BL/6 mouse model assessed as reduction in IL6 production at 10 mg/kg, ip treated for 3 days measured 24 hrs post last dose by ELISA; assay type: functional, organism-based; conditions: time 4.0 day
Outline: as §2

Mus musculus [21] = test: Antiinflammatory activity in LPS-induced C57BL/6 mouse model assessed as reduction in IFNgamma production at 10 mg/kg, ip treated for 3 days measured 24 hrs post last dose by ELISA; assay type: functional, organism-based; conditions: time 4.0 day
Outline: as §2

Keap1/Nrf2, sequence (Q16236 whole entry): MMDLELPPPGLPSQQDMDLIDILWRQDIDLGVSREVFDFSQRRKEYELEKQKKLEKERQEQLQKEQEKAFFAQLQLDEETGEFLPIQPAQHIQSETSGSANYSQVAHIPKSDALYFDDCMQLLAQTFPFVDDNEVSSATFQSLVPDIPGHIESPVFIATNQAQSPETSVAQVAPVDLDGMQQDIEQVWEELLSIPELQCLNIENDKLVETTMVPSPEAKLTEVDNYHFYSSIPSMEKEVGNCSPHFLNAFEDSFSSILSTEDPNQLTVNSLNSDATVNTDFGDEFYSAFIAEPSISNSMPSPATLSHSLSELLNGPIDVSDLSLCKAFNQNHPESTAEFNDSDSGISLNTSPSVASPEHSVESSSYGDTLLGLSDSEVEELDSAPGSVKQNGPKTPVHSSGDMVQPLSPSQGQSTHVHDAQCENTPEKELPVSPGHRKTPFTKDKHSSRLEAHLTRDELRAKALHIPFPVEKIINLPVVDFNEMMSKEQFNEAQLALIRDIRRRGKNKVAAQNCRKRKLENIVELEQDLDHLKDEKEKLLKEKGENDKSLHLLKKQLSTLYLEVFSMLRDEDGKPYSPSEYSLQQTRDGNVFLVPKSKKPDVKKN
Keap1/Nrf2, sequence (Q14145 whole entry): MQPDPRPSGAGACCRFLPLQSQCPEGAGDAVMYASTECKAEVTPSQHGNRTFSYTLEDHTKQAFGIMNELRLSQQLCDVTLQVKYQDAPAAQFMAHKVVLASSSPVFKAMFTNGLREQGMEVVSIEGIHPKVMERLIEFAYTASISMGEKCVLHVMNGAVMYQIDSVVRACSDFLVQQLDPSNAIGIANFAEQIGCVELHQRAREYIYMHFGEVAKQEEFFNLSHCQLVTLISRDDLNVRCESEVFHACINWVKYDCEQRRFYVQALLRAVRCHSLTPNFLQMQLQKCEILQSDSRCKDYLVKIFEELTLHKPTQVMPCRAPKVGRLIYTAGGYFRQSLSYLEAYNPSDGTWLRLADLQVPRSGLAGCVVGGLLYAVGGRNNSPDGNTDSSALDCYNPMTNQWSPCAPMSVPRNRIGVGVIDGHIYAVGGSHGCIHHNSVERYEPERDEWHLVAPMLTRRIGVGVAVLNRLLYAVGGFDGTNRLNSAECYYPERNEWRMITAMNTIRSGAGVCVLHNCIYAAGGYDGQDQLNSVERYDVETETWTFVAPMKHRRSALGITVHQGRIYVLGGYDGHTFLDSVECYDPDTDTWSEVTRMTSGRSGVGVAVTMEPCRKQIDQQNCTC

## O=C(O)CN(c1ccc(OC(C(=O)O)c2ccccc2)c2ccccc12)S(=O)(=O)c1ccc(Cl)cc1 (configuration not stated)
Keap1/Nrf2
  IC50: 7640 nM

## Cc1cc(C)c(S(=O)(=O)N(CC(=O)O)c2ccc(OC(C(=O)O)c3ccc(C(C)(C)C)cc3)c3ccccc23)c(C)c1 (configuration not stated)
Keap1/Nrf2
  IC50: 19000 nM

## CC(=O)Nc1ccc(C(Oc2ccc(N(CC(=O)O)S(=O)(=O)c3c(C)cc(C)cc3C)c3ccccc23)C(=O)O)cc1 (configuration not stated)
Keap1/Nrf2
  IC50: 980 nM

## Cc1ccc(S(=O)(=O)N(CC(=O)O)c2ccc(OC(C(=O)O)c3ccccc3)c3ccccc23)cc1 (configuration not stated)
Keap1/Nrf2
  IC50: 2690 nM

## CCOc1ccc(C(Oc2ccc(N(CC(=O)O)S(=O)(=O)c3c(C)cc(C)cc3C)c3ccccc23)C(=O)O)cc1 (configuration not stated)
Keap1/Nrf2
  IC50: 150 nM

## O=C(O)CN(c1ccc(OC(C(=O)O)c2ccccc2)c2ccccc12)S(=O)(=O)c1ccc(OC(F)(F)F)cc1 (configuration not stated)
Keap1/Nrf2
  IC50: 5840 nM

## Cc1cc(C)c(S(=O)(=O)N(CC(=O)O)c2ccc(OC(C(=O)O)c3ccc(Br)cc3)c3ccccc23)c(C)c1 (configuration not stated)
Keap1/Nrf2
  IC50: 430 nM

## COc1ccc(C(Oc2ccc(N(CC(=O)O)S(=O)(=O)c3c(C)cc(C)cc3C)c3ccccc23)C(=O)O)cc1 (configuration not stated)
[1]
  CLhep predicted at […]: 2.69 mL/min/kg
[2]
  AUC: 2649 ng·h/mL
[3]
  half-life at […]: 10.5 h
Cytochrome P450 3A4
  IC50: > 10000 nM
[4]
  AUC(0-t): 2550 ng·h/mL
Mus musculus [5]
  Activity: Dose-dependent effect
RAW264.7 [6]
  Activity: Active
Cytochrome P450 2C19
  IC50: > 10000 nM
[7]
  Cmax: 15100 ng/mL
Cytochrome P450 2D6
  IC50: > 10000 nM
Cytochrome P450 1A2
  IC50: > 10000 nM
RAW264.7 [8]
  Activity: Dose-dependent effect
Cytochrome P450 2C9
  IC50: > 10000 nM
[9]
  t1/2: 1.72 h
[10]
  CLint at […]: 1.57 µL/min/mg
RAW264.7 [11]
  Activity: Active
Mus musculus [12]
  Activity: Dose-dependent effect
RAW264.7 [13]
  Activity: Active
Mus musculus [14]
  Activity: Dose-dependent effect
Mus musculus [15]
  Activity: Dose-dependent effect
RAW264.7 [16]
  inhibition: Dose-dependent effect
[17]
  Vz/F: 0.953 L/kg

## NC(=O)c1ccc(S(=O)(=O)N(CC(=O)O)c2ccc(OC(C(=O)O)c3ccccc3)c3ccccc23)cc1 (configuration not stated)
Keap1/Nrf2
  IC50: 2690 nM

## O=C(O)CN(c1ccc(OC(C(=O)O)c2ccccc2)c2ccccc12)S(=O)(=O)c1cccc2ccccc12 (configuration not stated)
Keap1/Nrf2
  IC50: 780 nM

## Cc1cc(C)c(S(=O)(=O)N(CC(=O)O)c2ccc(OC(C(=O)O)c3ccc(O)cc3)c3ccccc23)c(C)c1 (configuration not stated)
Keap1/Nrf2
  IC50: 160 nM

## O=C(O)CN(c1ccc(OC(C(=O)O)c2ccccc2)c2ccccc12)S(=O)(=O)c1ccccc1 (configuration not stated)
Keap1/Nrf2
  IC50: 17800 nM

## Cc1cc(C)c(S(=O)(=O)N(CC(=O)O)c2ccc(OC(C(=O)O)c3ccc(Cl)cc3)c3ccccc23)c(C)c1 (configuration not stated)
Keap1/Nrf2
  IC50: 190 nM

## O=C(O)CN(c1ccc(OC(C(=O)O)c2ccccc2)c2ccccc12)S(=O)(=O)c1ccc(Br)cc1 (configuration not stated)
Keap1/Nrf2
  IC50: 2970 nM

## Cc1cc(C)c(S(=O)(=O)N(CC(=O)O)c2ccc(OC(C(=O)O)c3ccc(F)cc3)c3ccccc23)c(C)c1 (configuration not stated)
Keap1/Nrf2
  IC50: 170 nM

## Cc1cc(C)c(S(=O)(=O)N(CC(=O)O)c2ccc(OC(C(=O)O)c3ccc(C(F)(F)F)cc3)c3ccccc23)c(C)c1 (configuration not stated)
Keap1/Nrf2
  IC50: 1190 nM

## C[C@@H]1C[C@H]2[C@@H]3CCC4=CC(=O)C=C[C@]4(C)[C@@]3(F)[C@@H](O)C[C@]2(C)[C@@]1(O)C(=O)CO
Mus musculus [18]
  Activity: Active
Mus musculus [19]
  Activity: Active
Mus musculus [20]
  Activity: Active
Mus musculus [21]
  Activity: Active

## Cc1cc(C)c(S(=O)(=O)N(CC(=O)O)c2ccc(OC(C(=O)O)c3ccc(OC(C)C)cc3)c3ccccc23)c(C)c1 (configuration not stated)
Keap1/Nrf2
  IC50: 500 nM
